Results on 40 compounds are retold here after PubChem BioAssay.

Molecules are shown by their SMILES. Values without a mark were called inactive. Calls of active or inactive are those of the source.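 Rule for the calls, unless noted: active = inhibition at or above 50% relative to wild type and mutant plate controls; inactive = inhibition below 50%.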

Broadly, the inhibition is the change of the read-out against control, counted positive when it falls.

The first test can be described thus: inhibitors of larval lipid processing in zebrafish, primary screen, whole organism, PED6 fluorescence, gall bladder and intestine (AID 686;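 active = a full or partial loss of lipid-probe fluorescence in the fish gall bladder, intestine or both, judged by eye; inactive = no fluorescence loss, or compound toxic to the fish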;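 note: signal comes from phospholipase A2 cleavage of quenched PED6 carried via bile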). As to conditions: Zebrafish larvae PED6 lipid processing, fluorescence scoring; screened at 20 µM (by protocol). In a few lines: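 Doses: 20 µM single dose. Test system: live zebrafish larvae aged 5-7 days, whole organism. Quantity: five larvae per well. Measured by: By-eye fluorescence microscopy. Reagent: ingested quenched lipid PED6 at 100 nM. Read-out: visual per-well fluorescence inhibition score. Times: overnight exposure of larvae to compound plus PED6.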
On to `CNc1oc(-c2ccc(Cl)cc2)nc1C#N`, for which the compound was classed as inactive.

As for `O=C(CNC1=NCCC1)c1ccc2c(c1)OCCO2`, the call was inactive.

Regarding `COc1ccc(CNC(=O)c2c(C)cc(=O)oc2C)cc1OC`, the call was inactive.

Regarding `C=CCOn1c(=O)c(-c2cc3ccccc3o2)[n+]([O-])c2ccccc21`, the compound was called inactive.

Consider `COC(=O)c1ccn(C(=O)c2ccc(Cl)cc2)n1`, for which the compound was called inactive.

With `c1ccc(OCc2nn3c(C4CCCCC4)nnc3s2)cc1`, the compound was classed as inactive.

With `CC(C)Cc1nc(N2CCN(C(=O)C(C)C)CC2)c(C#N)c2c1CCC2`, the result was inactive.

Take `COC(=O)c1sccc1NC(=O)c1c(C)cc(=O)oc1C`: the call was inactive.

In the case of `Cc1ccc(S(=O)(=O)N2CCC(N3CCCCCC3)CC2)cc1`, the call was inactive.

Turning to `COc1ccc(C2=Nn3c(nnc3-c3cccnc3)SC2)cc1OC`, the compound was classed as inactive.

Regarding `CCCCOc1ccc(CN(C)c2ncnc(N)n2)cc1`, the compound was called inactive.

In the case of `CCCCCCc1cc2cc(-c3nnc(-c4ccccc4O)o3)c(=O)oc2cc1O`, the outcome was inactive.

In the case of `CC(=O)Nc1cccc(NC(=O)CSc2nc(C)c(C)c(C)c2C#N)c1`, the result was inactive.

For `Cc1cc(=O)oc2cc(OCCSCCN3CCOCC3)ccc12`, the call was inactive.

On to `COc1ccccc1C(CC(=O)Nc1nccs1)c1ccco1` (stereo not given), for which the call was inactive.

Regarding `CCC1(C)Cc2ccccc2-c2nc(NCCO)n(-c3ccccc3)c(=O)c21` (stereo not given), the result was inactive.

As to `CC1(C)Cc2c(sc3c4nnnn4c4nnnn4c23)CO1`, the outcome was inactive.

Turning to `CC(C)CN1C(=O)NC(NC(=O)c2cccnc2)(C(F)(F)F)C1=O` (stereo not given), the compound was called inactive.

Regarding `CCOC(=O)C(C)Oc1nc(Oc2ccccc2)nc(N(C)C)n1` (stereo not given), the compound was classed as inactive.

In the case of `CC1(C)Cc2nc(N)c(C(=O)NCCO)cc2CO1`, the compound was called inactive.

`COc1ccc(Cn2c(O)cc(=O)[nH]c2=O)cc1`: the compound was called inactive.

Take `CC(C(=O)N1CCOCC1)N1C(=O)c2ccccc2C1=O` (stereo not given): the outcome was inactive.

With `COC(=O)CSc1nc(N)c2c3c(sc2n1)CCCC3`, the result was inactive.

On to `N#Cc1c(-c2ccco2)cc(C2CC2)nc1N`, for which the compound was called inactive.

As to `CC1(C)Cc2c(C#N)c(N3CCOCC3)nc(-c3ccccc3)c2CO1`, the result was inactive.

Turning to `CC(=O)Nc1cnc2ccccc2n1`, the outcome was “inactive; toxic”.

`COc1ccc(OCC(=O)N2CCN(C(=O)c3cccc4ccccc34)CC2)cc1`: the call was inactive.

As to `CC(C)CC(=O)Nc1ccccc1N1CCCC1`, the outcome was inactive.

As to `CCCNC(=O)N(C)c1nncnc1C(=O)NC`, the result was inactive.

Consider `N#CC1(P(=O)(c2ccccc2)c2ccccc2)CC1`, for which the result was inactive.

In the case of `Cc1nc(Nc2ncc3c(n2)CC(C)(C)CC3=O)nc2ccccc12`, the outcome was inactive.

Regarding `O=c1c(F)cn(C2CCCO2)c(=O)n1Cc1ccccc1Cl` (stereo not given), the result was inactive.

For `CCC(=O)Nc1cc(-c2nn(C)c(=O)c3ccccc23)ccc1N1CCCCC1`, the compound was called inactive.

For `O=c1[nH]c(=O)n(Cc2ccco2)c2c1C(C(F)(F)F)(C(F)(F)F)N=C(c1ccco1)N2`, the compound was called inactive.

For the compound `Cn1c(=O)n(C)c2cc(C(=O)c3ccccc3)ccc21`, the compound was called inactive.

Regarding `N#Cc1nc(-c2ccc(Cl)cc2)oc1N1CCCCC1`, the outcome was inactive.

As to `Cc1cc(=O)oc(C)c1C(=O)NCCNC(=O)c1c(C)cc(=O)oc1C`, the compound was classed as inactive.

As to `CCCCNC(=O)N1CCOCCOCCN(C(=O)NCCCC)CCOCC1`, the compound was classed as inactive.

Take `CCN(CC)c1ccc2cc(C(=O)Nc3ccccn3)c(=O)oc2c1`: the compound was classed as inactive.

`CCN1CC2=C(OC(N)=C(C#N)C2c2ccccc2)/C(=C\c2ccccc2)C1` (stereo not given): the outcome was “active; no signal in intestine only”.

A further test can be described thus: loss of swimming-algae plug formation – whole organism, Chlamydomonas reinhardtii, WT vs cilia-less mutant, absorbance, 96-well, primary screen (AID 463189).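 Note: 0% = wild type cc124 cells in DMSO and 100% = ciliumless bld1 mutant cells.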 As to conditions: Chlamydomonas reinhardtii gravitaxis, OD600 absorbance, 2 days; at 10 µM; active compounds read high.
As to `CNc1oc(-c2ccc(Cl)cc2)nc1C#N`, the inhibition is 7.15%.

With `O=C(CNC1=NCCC1)c1ccc2c(c1)OCCO2`, the inhibition is -8.59%.

Turning to `COc1ccc(CNC(=O)c2c(C)cc(=O)oc2C)cc1OC`, the inhibition is -7.01%.

Take `C=CCOn1c(=O)c(-c2cc3ccccc3o2)[n+]([O-])c2ccccc21`: the inhibition was 18.3%.

As for `COC(=O)c1ccn(C(=O)c2ccc(Cl)cc2)n1`, the inhibition is 6.37%.

As for `c1ccc(OCc2nn3c(C4CCCCC4)nnc3s2)cc1`, the inhibition is -1.22%.

For the compound `CC(C)Cc1nc(N2CCN(C(=O)C(C)C)CC2)c(C#N)c2c1CCC2`, the inhibition was 5.12%.

As to `COC(=O)c1sccc1NC(=O)c1c(C)cc(=O)oc1C`, the inhibition was -11.2%.

On to `Cc1ccc(S(=O)(=O)N2CCC(N3CCCCCC3)CC2)cc1`, for which the inhibition is 116% (active).

As for `COc1ccc(C2=Nn3c(nnc3-c3cccnc3)SC2)cc1OC`, the inhibition was 2.3%.

Regarding `CCCCOc1ccc(CN(C)c2ncnc(N)n2)cc1`, the inhibition is 29.8%.

For the compound `CCCCCCc1cc2cc(-c3nnc(-c4ccccc4O)o3)c(=O)oc2cc1O`, the inhibition was 13.3%.

`CC(=O)Nc1cccc(NC(=O)CSc2nc(C)c(C)c(C)c2C#N)c1`: the inhibition was -2.25%.

With `Cc1cc(=O)oc2cc(OCCSCCN3CCOCC3)ccc12`, the inhibition was -5.19%.

For the compound `COc1ccccc1C(CC(=O)Nc1nccs1)c1ccco1` (stereo not given), the inhibition is 31.8%.

For `CCC1(C)Cc2ccccc2-c2nc(NCCO)n(-c3ccccc3)c(=O)c21` (stereo not given), the inhibition was -9.34%.

Turning to `CC1(C)Cc2c(sc3c4nnnn4c4nnnn4c23)CO1`, the inhibition is 27.1%.

As to `CC(C)CN1C(=O)NC(NC(=O)c2cccnc2)(C(F)(F)F)C1=O` (stereo not given), the inhibition was -0.985%.

Take `CCOC(=O)C(C)Oc1nc(Oc2ccccc2)nc(N(C)C)n1` (stereo not given): the inhibition is -18.7%.

Regarding `CC1(C)Cc2nc(N)c(C(=O)NCCO)cc2CO1`, the inhibition was 6.5%.

For the compound `COc1ccc(Cn2c(O)cc(=O)[nH]c2=O)cc1`, the inhibition is -11.1%.

For the compound `CC(C(=O)N1CCOCC1)N1C(=O)c2ccccc2C1=O` (stereo not given), the inhibition was 15.3%.

Consider `COC(=O)CSc1nc(N)c2c3c(sc2n1)CCCC3`, for which the inhibition is -6.63%.

On to `N#Cc1c(-c2ccco2)cc(C2CC2)nc1N`, for which the inhibition was -5.69%.

`CC1(C)Cc2c(C#N)c(N3CCOCC3)nc(-c3ccccc3)c2CO1`: the inhibition is -17.1%.

`CC(=O)Nc1cnc2ccccc2n1`: the inhibition is -0.95%.

Turning to `COc1ccc(OCC(=O)N2CCN(C(=O)c3cccc4ccccc34)CC2)cc1`, the inhibition is 0.794%.

On to `CC(C)CC(=O)Nc1ccccc1N1CCCC1`, for which the inhibition is -8.2%.

With `CCCNC(=O)N(C)c1nncnc1C(=O)NC`, the inhibition is -3.95%.

In the case of `N#CC1(P(=O)(c2ccccc2)c2ccccc2)CC1`, the inhibition was 5.77%.

For the compound `Cc1nc(Nc2ncc3c(n2)CC(C)(C)CC3=O)nc2ccccc12`, the inhibition was -7.48%.

As to `O=c1c(F)cn(C2CCCO2)c(=O)n1Cc1ccccc1Cl` (stereo not given), the inhibition is 4.11%.

For the compound `CCC(=O)Nc1cc(-c2nn(C)c(=O)c3ccccc23)ccc1N1CCCCC1`, the inhibition was 25.8%.

Regarding `O=c1[nH]c(=O)n(Cc2ccco2)c2c1C(C(F)(F)F)(C(F)(F)F)N=C(c1ccco1)N2`, the inhibition is -4.12%.

Turning to `Cn1c(=O)n(C)c2cc(C(=O)c3ccccc3)ccc21`, the inhibition was -6.61%.

Take `N#Cc1nc(-c2ccc(Cl)cc2)oc1N1CCCCC1`: the inhibition is 20%.

With `Cc1cc(=O)oc(C)c1C(=O)NCCNC(=O)c1c(C)cc(=O)oc1C`, the inhibition was -8.5%.

For the compound `CCCCNC(=O)N1CCOCCOCCN(C(=O)NCCCC)CCOCC1`, the inhibition was 9.99%.

Consider `CCN(CC)c1ccc2cc(C(=O)Nc3ccccn3)c(=O)oc2c1`, for which the inhibition is 20.3%.

Take `CCN1CC2=C(OC(N)=C(C#N)C2c2ccccc2)/C(=C\c2ccccc2)C1` (stereo not given): the inhibition is 14.6%.
